The source made the active and inactive calls. The rule behind the calls is not given here.
Key:
Rattus norvegicus [1] = experiment: Antiinflammatory activity in Sprague-Dawley rat acute model of carrageenan-induced paw edema assessed as inhibition of rat paw edema at 50 mg/kg, po pre treated for 1 hr followed by carrageenan-stimulation and measured after 3 hrs by plethysmometeric method relative to control; format: functional; conditions: time 4 hrs
Summary of the method: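 SD rats of either sex, 150–200 g, n = 6, dosed orally in 0.2% agar suspension. After 1 h, 0.1 mL 1% carrageenan in saline injected into the left hind sub-plantar paw. Paw volume measured by mercury plethysmometer before and 3 h after injection. % edema inhibition calculated. Mean ± SEM.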

Rattus norvegicus [2] = experiment: Antiinflammatory activity in Sprague-Dawley rat chronic model of formalin-induced paw edema assessed as inhibition of rat paw edema at 50 mg/kg, po pre treated for 1 hr followed by formalin-stimulation and measured after 2 days by plethysmometeric method relative to control; format: functional; conditions: 48 h, time 2 day
Summary of the method: (§1)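 Chronic paw edema. Oral pre-dose in 0.2% agar; after 1 h, 0.1 mL 2% formalin in saline injected into the left hind sub-plantar paw, repeated on 5 consecutive days. Paw volume by plethysmometer. % inhibition of edema size relative to disease control, days 1–5. n = 6, mean ± SEM, one-way ANOVA with Tukey's test.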

Rattus norvegicus [3] = experiment: Antiinflammatory activity in Sprague-Dawley rat chronic model of formalin-induced paw edema assessed as inhibition of rat paw edema at 50 mg/kg, po pre treated for 1 hr followed by formalin-stimulation and measured after 5 day by plethysmometeric method relative to control; format: functional; conditions: 120 h; summary of the method: as §1
Rattus norvegicus [4] = experiment: Antiinflammatory activity in Sprague-Dawley rat chronic model of formalin-induced paw edema assessed as inhibition of rat paw edema at 50 mg/kg, po pre treated for 1 hr followed by formalin-stimulation and measured after 3 days by plethysmometeric method relative to control; format: functional; conditions: 72 h, time 3 day; summary of the method: as §1
Rattus norvegicus [5] = experiment: Antiinflammatory activity in Sprague-Dawley rat chronic model of formalin-induced paw edema assessed as inhibition of rat paw edema at 50 mg/kg, po pre treated for 1 hr followed by formalin-stimulation and measured after 4 days by plethysmometeric method relative to control; format: functional; conditions: 96 h, time 4 day; summary of the method: as §1
Rattus norvegicus [6] = experiment: Antiinflammatory activity in Sprague-Dawley rat chronic model of formalin-induced paw edema assessed as inhibition of rat paw edema at 50 mg/kg, po pre treated for 1 hr followed by formalin-stimulation and measured after 1 day by plethysmometeric method relative to control; format: functional; conditions: 24 h; summary of the method: as §1
Rattus norvegicus [7] = experiment: Antiinflammatory activity in Sprague-Dawley rat acute model of carrageenan-induced paw edema assessed as inhibition of rat paw edema at 50 mg/kg, po pre treated for 1 hr followed by carrageenan-stimulation and measured after 3 hrs by plethysmometeric method relative to control
Rattus norvegicus [8] = experiment: Antiinflammatory activity in Sprague-Dawley rat chronic model of formalin-induced paw edema assessed as inhibition of rat paw edema at 50 mg/kg, po pre treated for 1 hr followed by formalin-stimulation and measured after 5 days by plethysmometeric method relative to control; format: functional; conditions: 120 h, time 5 day; summary of the method: as §1
[9] = Toxicity in AlCl3-induced Sprague-Dawley rat assessed as stomach lesion index at 5 mg/kg, po after 28 days by H and E staining based microscopic method; format: organism-based; conditions: in vivo, 672 h, time 28 day
Summary of the method: (§2)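 Gastrointestinal damage in AlCl3-model rats, 28 days of oral dosing. Stomach and intestines were washed in cold PBS 0.01 M pH 7.4 and fixed 24 h in 10% neutral buffered formalin. After a 70% ethanol wash, haemorrhagic damage was measured by digital vernier caliper for the lesion index. HE-stained sections examined microscopically.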

Rattus norvegicus [10] = experiment: Antialzheimer activity against AlCl3-induced Sprague-Dawley rat assessed as reduction in hippocampal neuronal degeneration at 5 mg/kg, po after 28 days by H and E staining based microscopic method; format: functional, organism-based; conditions: time 28.0 day
Summary of the method: (§3)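 Hippocampal neuronal degeneration. After 28 days of oral dosing in 0.2% agar with daily AlCl3 4.2 mg/kg i.p., brain sections were HE-stained and hippocampal regions examined at 100X.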

[11] = Toxicity in AlCl3-induced Sprague-Dawley rat assessed as reduction in total protein level at 5 mg/kg, po after 28 days by automated analyser; format: organism-based; conditions: in vivo, 672 h, time 28 day
Summary of the method: (§4)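 Under isoflurane, retro-orbital blood was collected into non-heparinized tubes after the 28-day AlCl3 model with oral dosing. Serum % albumin and total protein were measured on an automated clinical chemistry analyser.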

[12] = Toxicity in AlCl3-induced Sprague-Dawley rat assessed as reduction in HCT level at 5 mg/kg, po after 28 days by automated haematology analyser; format: organism-based; conditions: in vivo, 672 h, time 28 day
Summary of the method: (§5)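 On day 29 of the AlCl3 model (28 days of oral dosing), blood was drawn from the retro-orbital sinus under isoflurane into heparinized tubes. Haemoglobin and haematocrit were measured on a haematology analyser.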

[13] = Toxicity in AlCl3-induced Sprague-Dawley rat assessed as reduction in HGB level at 5 mg/kg, po after 28 days by automated haematology analyser; format: organism-based; conditions: in vivo, 672 h, time 28 day; summary of the method: as §5
[14] = Toxicity in AlCl3-induced Sprague-Dawley rat assessed as reduction in serum albumin level at 5 mg/kg, po after 28 days by automated analyser; format: organism-based; conditions: in vivo, 672 h, time 28 day; summary of the method: as §4
[15] = Toxicity in AlCl3-induced Sprague-Dawley rat assessed as intestine lesion index at 5 mg/kg, po after 28 days by H and E staining based microscopic method; format: organism-based; conditions: in vivo, 672 h, time 28 day; summary of the method: as §2
Rattus norvegicus [16] = experiment: Antialzheimer activity against AlCl3-induced Sprague-Dawley rat assessed as reduction in plaque formation in the cortex region at 50 mg/kg, po after 28 days by congo red staining based microscopic method; format: functional, organism-based; conditions: time 28.0 day
Summary of the method: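 Cortical amyloid plaques in Congo red-stained brain sections viewed at 100X. Rats had 28 days of oral dosing in 0.2% agar plus AlCl3 4.2 mg/kg i.p.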

[17] = Toxicity in AlCl3-induced Sprague-Dawley rat assessed as stomach lesion at 50 mg/kg, po after 28 days by H and E staining based microscopic method; format: organism-based; conditions: in vivo, 672 h, time 28 day; summary of the method: as §2
Rattus norvegicus [18] = experiment: Antialzheimer activity against AlCl3-induced Sprague-Dawley rat assessed as improved in working memory at 50 mg/kg, po for 7 to 28 days by Y maze test; format: functional, organism-based; conditions: time 7-28 day
Summary of the method: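 Y-maze: rats trained for 5 consecutive days. Arm entries recorded; SAP = total entries minus two; % alteration = actual ÷ maximum alteration × 100. Assessed on days 7, 14, 21 and 28 of daily oral dosing in 0.2% agar plus AlCl3 4.2 mg/kg i.p. n = 6, two-way ANOVA with Tukey's test.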

[19] = Toxicity in AlCl3-induced Sprague-Dawley rat assessed as reduction in HGB level at 50 mg/kg, po after 28 days by automated haematology analyser; format: organism-based; conditions: in vivo, 672 h, time 28 day; summary of the method: as §5
Rattus norvegicus [20] = experiment: Antialzheimer activity against AlCl3-induced Sprague-Dawley rat assessed as improved in spatial working memory at 50 mg/kg, po for 7 to 28 days by elevated plus maze test; format: functional, organism-based; conditions: time 7-28 day
Rattus norvegicus [21] = experiment: Antialzheimer activity against AlCl3-induced Sprague-Dawley rat assessed as reduction in hippocampal neuronal degeneration at 50 mg/kg, po after 28 days by H and E staining based microscopic method; format: functional, organism-based; conditions: time 28.0 day; summary of the method: as §3
[22] = Toxicity in AlCl3-induced Sprague-Dawley rat assessed as focal erosions in stomach at 50 mg/kg, po after 28 days by H and E staining based microscopic method; format: organism-based; conditions: in vivo, 672 h, time 28 day; summary of the method: as §2
[23] = Toxicity in AlCl3-induced Sprague-Dawley rat assessed as intestine lesion at 50 mg/kg, po after 28 days by H and E staining based microscopic method; format: organism-based; conditions: in vivo, 672 h, time 28 day; summary of the method: as §2
[24] = Toxicity in AlCl3-induced Sprague-Dawley rat assessed as reduction in HCT level at 50 mg/kg, po after 28 days by automated haematology analyser; format: organism-based; conditions: in vivo, 672 h, time 28 day; summary of the method: as §5
Rattus norvegicus [25] = experiment: Antialzheimer activity against AlCl3-induced Sprague-Dawley rat assessed as reduction in brain LPO activity at 50 mg/kg, po after 28 days by UV-VIS spectrophotometric method; format: functional, organism-based; conditions: time 28.0 day
Summary of the method: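 Brain LPO as MDA by the TBA reaction. AlCl3 model: oral dosing in 0.2% agar for 28 days plus AlCl3 4.2 mg/kg i.p. daily. Day-29 brains were homogenized in HBSS pH 7.4 and the pellet resuspended. Reaction with SDS, acetic acid pH 3.5 and TBA at 95 °C for 1 h, then n-butanol:pyridine extraction. Read at 532 nm, extinction coefficient applied, per gram organ. n = 6.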

Rattus norvegicus [26] = experiment: Antialzheimer activity against AlCl3-induced Sprague-Dawley rat assessed as change in brain SODactivity at 50 mg/kg, po after 28 days; format: functional, organism-based; conditions: time 28.0 day
Summary of the method: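 Brain SOD activity. Rats were dosed orally for 28 days in 0.2% agar suspension, each followed by AlCl3 4.2 mg/kg i.p. Brains were taken on day 29, washed in saline and homogenized in chilled 50 mM Tris pH 8.2. Triton X-100 treatment at 4 °C, 30 min, then centrifugation. Pyrogallol was added and A420 read at 0 and 9 min, per gram fresh tissue. n = 6.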

Rattus norvegicus [27] = experiment: Antialzheimer activity against AlCl3-induced Sprague-Dawley rat assessed as improved in learning memory by measuring suppression of CAR at 50 mg/kg, po for 7 to 28 days by pole test; format: functional, organism-based; conditions: time 7-28 day
Summary of the method: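 Cook's pole-climbing apparatus used for conditioned avoidance response with foot shock, in acquisition and test sessions. Rats received oral dosing in 0.2% agar plus AlCl3 4.2 mg/kg i.p. daily for 28 days. CAR was recorded on days 7, 14, 21 and 28. n = 6 per group.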

[28] = Toxicity in AlCl3-induced Sprague-Dawley rat assessed as reduction in serum albumin level at 50 mg/kg, po after 28 days by automated analyser; format: organism-based; conditions: in vivo, 672 h, time 28 day; summary of the method: as §4
[29] = Toxicity in AlCl3-induced Sprague-Dawley rat assessed as focal erosions in intestine at 50 mg/kg, po after 28 days by H and E staining based microscopic method; format: organism-based; conditions: in vivo, 672 h, time 28 day; summary of the method: as §2

Work on `Nc1nc(-c2ccccc2)c(C(=O)c2cnc3ccccn23)s1` yielded an inhibition in vivo at 50 mg/kg (Rattus norvegicus [1]) of 40%.
`Nc1ncc(C(=O)c2cnc3ccccn23)s1` gave an inhibition in vivo at 50 mg/kg (Rattus norvegicus [1]) of 33%.
`Cc1ccn2c(C(=O)c3cnc(N)s3)cnc2c1` showed an inhibition in vivo at 50 mg/kg (Rattus norvegicus [2]) of 24%, an inhibition in vivo at 50 mg/kg (Rattus norvegicus [3]) of 18% and an inhibition in vivo at 50 mg/kg (Rattus norvegicus [4]) of 36%. For the same compound, the inhibition in vivo at 50 mg/kg (Rattus norvegicus [5]) was 23%, the inhibition in vivo at 50 mg/kg (Rattus norvegicus [1]) was 77% and the inhibition in vivo at 50 mg/kg (Rattus norvegicus [6]) was 30%.
`Cc1ccc2ncc(C(=O)c3sc(N)nc3N(C)C)n2c1` showed an inhibition in vivo at 50 mg/kg (Rattus norvegicus [1]) of 23%.
`Cc1ccn2c(C(=O)c3cnc4ccccn34)cnc2c1` gave an inhibition in vivo at 50 mg/kg (Rattus norvegicus [7]) of 67% and an inhibition in vivo at 50 mg/kg (Rattus norvegicus [8]) of 61%.
`Cc1ccc2ncc(C(=O)c3sc(N)nc3C)n2c1` showed an inhibition in vivo at 50 mg/kg (Rattus norvegicus [1]) of 33%.
With `Cc1cnc(NC(=O)C2=C(O)c3ccccc3S(=O)(=O)N2C)s1` [MELOXICAM] the Activity_index [9] was 12.19 mm, the Activity (Rattus norvegicus [10]) was “Active” and the Activity [11] was “Toxic”. The Activity [12] was “Toxic”, the Activity [13] was “Toxic” and the Activity [14] was “Non-Toxic”. For the same compound, the Activity_index [15] was 29.15 mm.
In the case of `Cc1ccn2c(C(=O)c3sc(N)nc3C)cnc2c1`, the inhibition in vivo at 50 mg/kg (Rattus norvegicus [1]) is reported as 66%.
In the case of `Cc1ccn2c(C(=O)c3sc(N)nc3N(C)C)cnc2c1`, the Activity (Rattus norvegicus [16]) is reported as “Active”, the Activity [17] is reported as “Non-Toxic” and the Activity (Rattus norvegicus [18]) is reported as “Active”. The Activity [19] was “Non-Toxic”, the Activity (Rattus norvegicus [20]) was “Active” and the Activity (Rattus norvegicus [21]) was “Active”. For the same compound, the inhibition in vivo at 50 mg/kg (Rattus norvegicus [2]) was 67%, the Activity [22] was “Non-Toxic” and the Activity [23] was “Non-Toxic”. For the same compound, the inhibition in vivo at 50 mg/kg (Rattus norvegicus [3]) was 63%, the inhibition in vivo at 50 mg/kg (Rattus norvegicus [4]) was 65% and the Activity [24] was “Non-Toxic”. For the same compound, the Activity (Rattus norvegicus [25]) was “Active”, the Activity (Rattus norvegicus [26]) was “Active” and the inhibition in vivo at 50 mg/kg (Rattus norvegicus [5]) was 60%. The inhibition in vivo at 50 mg/kg (Rattus norvegicus [1]) was 85%, the Activity (Rattus norvegicus [27]) was “Active” and the Activity [28] was “Non-Toxic”. For the same compound, the inhibition in vivo at 50 mg/kg (Rattus norvegicus [6]) was 58% and the Activity [29] was “Non-Toxic”.
Compound `Cc1ccn2c(C(=O)c3sc(N)nc3-c3ccccc3)cnc2c1` has an inhibition in vivo at 50 mg/kg (Rattus norvegicus [1]) of 26%.

Source: ChEMBL document CHEMBL4732250, “Investigations on substituted (2-aminothiazol-5-yl)(imidazo[1,2-a]pyridin-3-yl)methanones for the treatment of Alzheimer's disease” (Bioorg Med Chem, 2021)
